The values below come from ChEMBL document CHEMBL4837200, “Discovery of Orally Bioavailable Purine-Based Inhibitors of the Low-Molecular-Weight Protein Tyrosine Phosphatase” (J Med Chem, 2021).

Data set [1] deals with T1, Low molecular weight phosphotyrosine protein phosphatase (Homo sapiens, UniProt P24666).
T1 sequence (P24666 whole entry): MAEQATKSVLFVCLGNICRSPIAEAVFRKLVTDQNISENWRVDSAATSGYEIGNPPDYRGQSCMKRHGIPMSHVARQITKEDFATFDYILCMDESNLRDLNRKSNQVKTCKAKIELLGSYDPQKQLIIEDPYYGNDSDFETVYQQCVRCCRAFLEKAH
Briefly: Inhibition of recombinant human LMPTP-A using OMFP or pNPP as substrate by fluorescence assay. The method in brief: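 Recombinant human LMPTP-A in 50 mM Bis-Tris pH 6.0, 1 mM DTT, 0.01% Triton X-100, 37°C. With OMFP, fluorescence followed continuously (ex 485/em 525 nm). With pNPP, reaction stopped with 2 volumes 1 M NaOH and absorbance read at 405 nm. IC50 from inhibitor concentration vs % enzyme activity plots; n=4 unless otherwise noted.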

Data set [2] in a line: Cmax in C57BL/6 mouse at 10 mg/kg, po measured upto 24 hrs by LC-MS/MS analysis. It counts as ADME, organism-based. Set-up: route oral, dose 10 mg/kg, time <=24. Particulars: in vivo.
A short description of data set [3]: Oral bioavailability in C57BL/6 mouse at 10 mg/kg measured upto 24 hrs by LC-MS/MS analysis. The class given is ADME, organism-based. To be noted: in vivo.
Data set [4] can be described thus: Half life in C57BL/6 mouse at 10 mg/kg, po measured upto 24 hrs by LC-MS/MS analysis. To be noted: in vivo. The class given is ADME, organism-based.
Data set [5] can be described thus: Volume of distribution in C57BL/6 mouse at 2 mg/kg, iv measured upto 24 hrs by LC-MS/MS analysis. The class given is ADME, organism-based. To be noted: in vivo.
The nature of data set [6]: AUC in C57BL/6 mouse at 10 mg/kg, po measured upto 24 hrs by LC-MS/MS analysis. The class given is ADME, organism-based. Further details: route oral, dose 10 mg/kg, time <=24. Particulars: in vivo.
Data set [7] concerns the target T2, Low molecular weight phosphotyrosine protein phosphatase (Homo sapiens) (UniProt P24666).
T2 sequence (whole entry): T1 sequence (P24666 whole entry)
In words: Uncompetitive inhibition of recombinant human LMPTP-A using OMFP as substrate by Lineweaver-Burk plot analysis. An outline of the steps: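 Recombinant human LMPTP-A at 20 nM acting on increasing OMFP concentrations with increasing inhibitor concentrations. Buffer was 50 mM Bis-Tris pH 6.0, 1 mM DTT, 0.01% Triton X-100 at 37°C. Fluorescence read continuously (ex 485/em 525 nm). Rates fitted to Michaelis-Menten and mixed-model inhibition equations and shown as Lineweaver-Burk plots. 3 independent experiments in triplicate.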

Data set [8] has as its system Mus musculus. Briefly: Reversal of high fat diet induced diabetes in B6 mouse assessed as increase in insulin-stimulated AKT Thr308 phosphorylation in liver at 30 mg/kg/day, po administered for 2 weeks by Western blotting analysis. The class given is functional, organism-based. An outline of the steps: (§1)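 Male C57BL/6 littermates fed 60 kcal% fat chow for 3 months from 1-2 months of age; DIO mice ≥35 g given HFD containing 0.03% w/w compound (about 30 mg/kg/day) or HFD alone for 2 weeks. HFD n=8; treated n=9.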

Data set [9] is described as follows: Microsomal stability in human liver microsomes assessed as parent compound remaining measured after 1 hr. To be noted: read-out: Stabilty. It counts as ADME, Microsome.
Data set [10] in a line: Plasma protein binding in mouse. The class given is ADME, cell-free.
Data set [11] relates to Mus musculus. In words: Reversal of high fat diet induced diabetes in B6 mouse assessed as decrease in fasting insulin levels at 30 mg/kg/day, po administered for 2 weeks by ELISA. It counts as functional, organism-based. The method in brief:
as §1

Data set [12] can be described thus: Plasma protein binding in human. It counts as ADME, cell-free.
The test system of data set [13] is Mus musculus. Briefly: Reversal of high fat diet induced diabetes in B6 mouse assessed as increase in insulin-stimulated IR tyrosine phosphorylation in liver at 30 mg/kg/day, po administered for 2 weeks by ELISA. It counts as functional, organism-based. An outline of the steps: as §1
A short description of data set [14]: Microsomal stability in mouse liver microsomes assessed as parent compound remaining measured after 1 hr. Particulars: read-out: Stabilty. The class given is ADME, Microsome.
Data set [15] concerns Mus musculus. Briefly: Reversal of high fat diet induced diabetes in B6 mouse assessed as improved glucose tolerance at 30 mg/kg/day, po administered for 2 weeks followed by 13 hrs fasting and measured by IPGTT. The class given is functional, organism-based. The method in brief: as §1
The target of data set [16] is T2, Low molecular weight phosphotyrosine protein phosphatase (Homo sapiens). Briefly: Inhibition of LMPTP in human HepG2 cells assessed as increase in insulin-stimulated AKT Thr308 phosphorylation at 500 nM preincubated overnight followed by insulin stimulation for 5 mins by Western blotting analysis. It counts as cell-based. An outline of the steps:
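HepG2 cells grown in EMEM with 10% FBS plus penicillin/streptomycin. Serum-starved (0.1% FBS) overnight with DMSO or 500 nM compound, then stimulated with 10 nM bovine insulin for 5 min at 37°C with compound still present. Lysates probed by Western blot for pAKT Thr308, normalized to total AKT or GAPDH. 8 independent experiments.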

Activity calls are given as the source filed them. The calls are words filed in the database; no cut-off is given here.

As to `Nc1ncn(Cc2ccccc2)c2ncnc1-2` [3-BENZYLADENINE], the IC50 in data set [1] was determined as 13600 nM.

As to `Nc1ncn(Cc2cccc(Cl)c2)c2ncnc1-2`, in data set [1], the IC50 stood at 18500 nM.

In the case of `Cc1cccc(-c2nc3c(N)ncn(Cc4c(Cl)cccc4Cl)c-3n2)c1`, the IC50 in [1] was determined as 87 nM.

For `Nc1ncn(Cc2ccc(Cl)cc2)c2ncnc1-2`, the half-maximal inhibitory concentration (IC50) in data set [1] is 19400 nM.

In data set [2], `Cc1ccccc1-c1nc2c(N)ncn(Cc3c(Cl)cncc3Cl)c-2n1` came in with a Cmax of 17 ng/mL. Moreover, the F in data set [3] was found to be 3%. In data set [4], this compound gave a t1/2 of 1.55 h. Besides, in [5], the Vd is 4.04 L/kg. For the same compound, in data set [1], the half-inhibitory concentration (IC50) worked out at 6 nM. The compound further showed an AUC in data set [6] of 38 ng·h/mL.

As to `Nc1ncn(Cc2c(Cl)cccc2Cl)c2nc(-c3ccccc3F)nc1-2`, the IC50 in data set [1] is 147 nM.

With `Cc1nc2c(N)ncn(Cc3c(Cl)cccc3Cl)c-2n1`, in data set [1], the IC50 was 306 nM.

As to `Nc1ncn(Cc2c(Cl)cccc2Cl)c2nc(-c3cccc(Cl)c3)nc1-2`, the IC50 in data set [1] was found to be 380 nM.

Take `Nc1ncn(Cc2c(Cl)cccc2Cl)c2nc(-c3ccccc3Cl)nc1-2`: the concentration for half-maximal inhibition (IC50) in data set [1] turned out to be 171 nM.

With `Nc1ncn(Cc2c(Cl)cccc2Cl)c2nc(-c3ccccc3)nc1-2`, the IC50 in [1] is 104 nM.

With `Nc1ncn(Cc2c(Cl)cccc2Cl)c2nc(-c3ccc(Cl)cc3)nc1-2`, in [1], the IC50 was found to be 288 nM.

Take `Nc1ncn(Cc2ccccc2Cl)c2ncnc1-2`: the 50% inhibitory concentration (IC50) in data set [1] worked out at 1930 nM.

Take `Cc1ccccc1-c1nc2c(N)ncn(Cc3c(Cl)cccc3Cl)c-2n1`: the peak concentration (Cmax) in [2] is 134 ng/mL. This compound displayed a F in data set [3] of 19%. Also, the t1/2 in [4] was determined as 1.35 h. The compound also gave a Vd in [5] of 2.75 L/kg. In addition, the inhibition entry in data set [7] was “Active”. For the same compound, in [1], the IC50 was determined as 20 nM. The same compound registered an area under the curve (AUC) in [6] of 312 ng·h/mL.

For `Nc1ncn(Cc2c(Cl)cccc2Cl)c2nc(Cl)nc1-2`, the 50% inhibitory concentration (IC50) in data set [1] came to 27800 nM.

`Nc1ncn(Cc2c(Cl)cncc2Cl)c2ncnc1-2`: in [2], the maximum concentration (Cmax) was found to be 8220 ng/mL. This compound also yielded a F in data set [3] of 100%. Further, the outcome in data set [8], in [11], in [13] and in [15] was Active. Further, the remaining at 1 h in data set [9] and in data set [14] was > 90% each time. In data set [4], this compound yielded a t1/2 of 0.71 h. The figures for the PPB in data set [10] and in data set [12] were 89% and 88%, respectively. Besides, the Vd in data set [5] was 0.81 L/kg. In addition, in data set [1], the IC50 was 83 nM. Also, the inhibition result in data set [16] is “Active”. In data set [6], this compound had an area under the curve (AUC) of 9501 ng·h/mL.

On to `Cc1cccc(C)c1Cn1cnc(N)c2ncnc1-2`, for which the 50% inhibitory concentration (IC50) in data set [1] worked out at 3430 nM.

With `N#Cc1ccccc1-c1nc2c(N)ncn(Cc3c(Cl)cccc3Cl)c-2n1`, the IC50 in data set [1] was determined as 245 nM.

For the compound `Nc1ncn(Cc2c(Cl)cccc2Cl)c2nc(Br)nc1-2`, the concentration for half-maximal inhibition (IC50) in [1] amounted to 17600 nM.

As for `Nc1ncn(Cc2c(Cl)cccc2Cl)c2nc(-c3ccc(F)cc3)nc1-2`, the half-maximal inhibitory concentration (IC50) in data set [1] came out at 117 nM.

Take `COc1ccccc1-c1nc2c(N)ncn(Cc3c(Cl)cccc3Cl)c-2n1`: the IC50 in [1] is 106 nM.

In turn, `Nc1ncn(Cc2c(Cl)cccc2Cl)c2ncnc1-2` showed a maximum concentration (Cmax) in data set [2] of 5018 ng/mL. This compound also had a F in data set [3] of 66%. In data set [4], the t1/2 was determined as 4.71 h. In data set [5], this compound registered a Vd of 3.01 L/kg. Further, the concentration for half-maximal inhibition (IC50) in data set [1] was determined as 239 nM. In data set [6], this compound had an exposure (AUC) of 18544 ng·h/mL.

Regarding `Cc1ccc(-c2nc3c(N)ncn(Cc4c(Cl)cccc4Cl)c-3n2)cc1`, in data set [1], the concentration for half-maximal inhibition (IC50) was 119 nM.

With `Nc1ncn(Cc2c(Cl)cccc2Cl)c2nc(-c3cccc(F)c3)nc1-2`, the IC50 in data set [1] worked out at 239 nM.

Turning to `Nc1ncn(Cc2ccc(Cl)cc2Cl)c2ncnc1-2`, in data set [1], the IC50 was 1020 nM.
